Holding throughout (assay type): functional
Holding throughout (conditions): read-out: DIZ

The test system of one assay is Staphylococcus aureus. In words: Antibacterial activity against Staphylococcus aureus at 100 ug after 24 hrs by agar disc-diffusion method. In outline:
(§1)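 Agar disc-diffusion on nutrient agar. Sterile 6 mm filter-paper discs moistened with the test compound in DMSO were placed on plates seeded separately with each bacterium. Amoxicillin was the reference drug. Plates were incubated at 37 °C, and the growth-inhibition zone diameter was measured after 24 h.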
(Agar diffusion results depend on both activity and mobility in agar.)

A further assay relates to Bacillus subtilis. In words: Antibacterial activity against Bacillus subtilis at 100 ug after 24 hrs by agar disc-diffusion method. Summed up:
as §1

For another assay, the system named is Escherichia coli. The experiment in a line: Antibacterial activity against Escherichia coli at 100 ug after 24 hrs by agar disc-diffusion method. In outline: as §1
A further assay relates to Candida albicans. The experiment in a line: Antifungal activity against Candida albicans at 100 ug after 48 hrs by agar disc-diffusion method. In outline:
(§2)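 Disc diffusion on nutrient agar. Plates were inoculated separately with each fungus, then 6 mm paper discs wetted with the compound solution in DMSO were applied. Fluconazole was the reference drug. Plates were incubated at 37 °C, and inhibition-zone diameters were read after 48 h.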

The subject of the next assay is Aspergillus niger. In words: Antifungal activity against Aspergillus niger at 100 ug after 48 hrs by agar disc-diffusion method. Summed up: as §2

In the case of `COc1ccc(C(CC(=O)c2cc3ccccc3o2)C[N+](=O)[O-])cc1` (stereo not given), the zone of inhibition at 100 µg/disc in the assay on Staphylococcus aureus came to 0 mm; in the assay with Bacillus subtilis, 0 mm; in the assay on Escherichia coli it was 12 mm; in the assay on Candida albicans it was 25 mm; with Aspergillus niger, 0 mm.

On to `NC(=S)N1N=C(c2cc3ccccc3o2)CC1c1ccc(Cl)cc1` (stereo not given), for which the zone of inhibition at 100 µg/disc was 0 mm in the assay with Staphylococcus aureus; 12 mm in the assay with Bacillus subtilis; 15 mm with Escherichia coli; 0 mm in the assay on Candida albicans; 15 mm in the assay with Aspergillus niger.

As to `O=C(CC(C[N+](=O)[O-])c1ccccc1)c1cc2ccccc2o1` (stereo not given), the zone of inhibition at 100 µg/disc in the assay with Staphylococcus aureus was 0 mm; in the assay on Bacillus subtilis, 0 mm; in the assay with Escherichia coli, 12 mm; with Candida albicans, 30 mm; with Aspergillus niger it was 0 mm.

As to `c1ccc(-c2csc(N3N=C(c4cc5ccccc5o4)CC3c3ccccc3)n2)cc1` (stereo not given), the zone of inhibition at 100 µg/disc in the assay with Staphylococcus aureus was 17 mm; in the assay with Bacillus subtilis, 0 mm; in the assay on Escherichia coli, 25 mm; in the assay with Candida albicans, 0 mm; in the assay with Aspergillus niger it was 0 mm.

Consider `Clc1ccc(C2CC(c3cc4ccccc4o3)=NN2c2nc(-c3ccccc3)cs2)cc1` (stereo not given), for which the zone of inhibition at 100 µg/disc in the assay with Staphylococcus aureus came out at 0 mm; in the assay with Bacillus subtilis it was 0 mm; in the assay with Escherichia coli, 12 mm; in the assay on Candida albicans, 25 mm; in the assay on Aspergillus niger it was 15 mm.

Take `O=C(CC(C[N+](=O)[O-])c1ccc(Cl)cc1)c1cc2ccccc2o1` (stereo not given): the zone of inhibition at 100 µg/disc in the assay with Staphylococcus aureus stood at 0 mm; in the assay on Bacillus subtilis it was 0 mm; with Escherichia coli it was 12 mm; in the assay on Candida albicans, 20 mm; with Aspergillus niger, 15 mm.

Turning to `Brc1ccc(-c2csc(N3N=C(c4cc5ccccc5o4)CC3c3ccccc3)n2)cc1` (stereo not given), the zone of inhibition at 100 µg/disc in the assay on Staphylococcus aureus, in the assay with Bacillus subtilis, in the assay with Escherichia coli, with Candida albicans and in the assay with Aspergillus niger was 0 mm throughout.

Turning to `NC(=S)N1N=C(c2cc3ccccc3o2)CC1c1ccccc1` (stereo not given), the zone of inhibition at 100 µg/disc is 0 mm with Staphylococcus aureus; 0 mm in the assay on Bacillus subtilis; 0 mm with Escherichia coli; 5 mm in the assay on Candida albicans; 0 mm with Aspergillus niger.

As to `Clc1ccc(C2CC(c3cc4ccccc4o3)=NN2c2nc(-c3ccc(Br)cc3)cs2)cc1` (stereo not given), the zone of inhibition at 100 µg/disc is 0 mm in the assay on Staphylococcus aureus; 0 mm in the assay on Bacillus subtilis; 0 mm in the assay with Escherichia coli; 25 mm in the assay on Candida albicans; 0 mm in the assay on Aspergillus niger.

Consider `CC1(C)S[C@@H]2[C@H](NC(=O)[C@H](N)c3ccc(O)cc3)C(=O)N2[C@H]1C(=O)O` [AMOXICILLIN], for which the zone of inhibition at 100 µg/disc in the assay with Staphylococcus aureus, in the assay with Bacillus subtilis and in the assay on Escherichia coli was 20 mm each time.

Turning to `OC(Cn1cncn1)(Cn1cncn1)c1ccc(F)cc1F` [FLUCONAZOLE], the zone of inhibition at 100 µg/disc with Candida albicans and with Aspergillus niger was 20 mm each time.

These data come from ChEMBL document CHEMBL1158349, “Synthesis and antimicrobial evaluation of 1-(benzofuran-2-yl)-4-nitro-3-arylbutan-1-ones and 3-(benzofuran-2-yl)-4,5-dihydro-5-aryl-1-[4-(aryl)-1,3-thiazol-2-yl]-1H-pyrazoles” (2009).
